Tests used:
[1] = test system: human cardiac fibroblasts (HCFs); test: Fibroblast proliferation quantified by cell counting, HCFs; format: cell-based; conditions: 10^−6 M, TGFβ−1 5 ng/ml, 72 hours, trypan blue, Cedex XS Analyzer (Supplemental Table 2)
In short: (§1)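 Fibroblasts at passages 4–8, purity checked by vimentin immunostaining, were counted, seeded in complete medium and held overnight at 37 °C, 5% CO2. Medium was replaced with fresh medium containing TGFβ-1 (5 ng/ml) alone or with test compound (10−8, 10−7 or 10−6 M) for 8 or 72 h. Cells were then trypsinized, stained with 0.2% trypan blue and counted on an automated analyzer.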

[2] = test system: human renal fibroblasts (HRFs); test: Live-cell real-time proliferation imaging; format: cell-based; conditions: 10^−6 M, similar to vehicle (Supplemental Table 1)
[3] = test system: human cardiac fibroblasts (HCFs); test: Differentiation to myofibroblasts; format: cell-based; conditions: 10^−6 M, TGFβ−1 5 ng/mL
In short: (§2)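 Fibroblasts were serum-starved in 0.01% FBS for 48 h, then given TGFβ-1 (5 ng/ml) with or without test compound (10−6 M) for 24, 48 and 72 h. For immunostaining, cells were fixed in 4% formaldehyde, permeabilised with 0.2% Triton X-100, and stained with anti-α-SMA (1:200, 4 °C overnight), a Texas Red secondary and DAPI; confocal images were scored as corrected total cell fluorescence. For western blots, NP-40 lysates were probed for α-SMA and normalised to GAPDH.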

[4] = test system: human renal fibroblasts (HRFs); test: Fibroblast proliferation quantified by cell counting, HRFs; format: cell-based; conditions: 10^−6 M, TGFβ−1 5 ng/ml, 72 hours, trypan blue, Cedex XS Analyzer (Supplemental Table 2)
In short: as §1

[5] = test system: human cardiac fibroblasts (HCFs); test: cGMP generation in human primary cardiac fibroblasts; format: cell-based; conditions: 10^−8, 10^−7 and 10^−6 M, 10 min, 0.5 mM IBMX, cGMP ELISA, vs vehicle
In short: (§3)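 Primary human cardiac and renal fibroblasts, checked for purity by vimentin staining, were used at passages 4–8. Cells grown to 80% confluency were treated for 10 min with buffer (HBSS, 0.1% BSA, 2 mM HEPES, 0.5 mM IBMX) alone or with test compound at 10−8, 10−7 or 10−6 M. Cells were washed in PBS and lysed in 0.1 M HCl, and intracellular cGMP was measured by ELISA.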

[6] = Blood pressure and renal function with acute IV infusion; format: in vivo, Fischer rats; conditions: mean ± SEM, n=4/group; for UV (urine flow): 60 min clearance; for UNaV (urinary sodium excretion rate): flame photometry; for GFR (glomerular filtration rate): inulin clearance; for ΔMAP (change in mean arterial pressure): normal rats
In short: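 Male Fischer rats (about 2 months, 200–250 g) under isoflurane (2–3% in oxygen) had jugular vein, carotid artery and bladder catheters. After 30 min equilibration with IV inulin and saline, test compound or 0.9% saline vehicle was infused IV with inulin for 75 min, including a 15 min lead-in. BP was recorded and urine collected over a 60 min clearance period. Urinary sodium was measured by flame photometry and inulin by anthrone; GFR was taken from inulin clearance. n=4/group.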

Plasma CNP-like levels = format: in vivo, Fischer rats; conditions: low, medium and high dose (4.55, 45.5, 455 pmol/kg/min) IV infusion 75 min, normal rats, RIA, n=4/group
In short: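 They then received a 75 min continuous IV infusion (15 min lead-in) of native peptide, analogue or 0.9% saline vehicle with inulin. Infusion rate was weight-adjusted. Blood was taken after the 60 min clearance period. A non-equilibrium RIA used a CNP-sequence antibody (standard curve 0.5–128 pg; <1% cross-reactivity with ANP, BNP).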

parental HEK293 cells = test: cGMP generation in parental; format: cell-based, human; conditions: levels similar to vehicle treatment (Supplemental Figure 2)
In short: (§4)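 HEK293 cells stably expressing human pGC-A or pGC-B, or parental cells, were kept in DMEM with 10% FBS and 250 ug/ml G418. Cells were grown overnight to 80–90% confluency. They were treated for 10 min with serial concentrations (10−10 to 10−6 M) in HBSS containing 0.1% BSA, 2 mM HEPES and 0.5 mM IBMX; buffer alone served as vehicle. After a PBS wash and lysis in 0.1 M HCl, intracellular cGMP was measured by ELISA.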

[7] = test system: human renal fibroblasts (HRFs); test: Differentiation to myofibroblasts; format: cell-based; conditions: 10^−6 M, TGFβ−1 5 ng/mL
In short: as §2

human pGC-B receptor = biological target: T1, human pGC-B receptor (Homo sapiens, UniProt P20594); test: cGMP generation in HEK293 cells overexpressing human pGC-B; format: cell-based; conditions: 10 min
T1 sequence (P20594 23-1047): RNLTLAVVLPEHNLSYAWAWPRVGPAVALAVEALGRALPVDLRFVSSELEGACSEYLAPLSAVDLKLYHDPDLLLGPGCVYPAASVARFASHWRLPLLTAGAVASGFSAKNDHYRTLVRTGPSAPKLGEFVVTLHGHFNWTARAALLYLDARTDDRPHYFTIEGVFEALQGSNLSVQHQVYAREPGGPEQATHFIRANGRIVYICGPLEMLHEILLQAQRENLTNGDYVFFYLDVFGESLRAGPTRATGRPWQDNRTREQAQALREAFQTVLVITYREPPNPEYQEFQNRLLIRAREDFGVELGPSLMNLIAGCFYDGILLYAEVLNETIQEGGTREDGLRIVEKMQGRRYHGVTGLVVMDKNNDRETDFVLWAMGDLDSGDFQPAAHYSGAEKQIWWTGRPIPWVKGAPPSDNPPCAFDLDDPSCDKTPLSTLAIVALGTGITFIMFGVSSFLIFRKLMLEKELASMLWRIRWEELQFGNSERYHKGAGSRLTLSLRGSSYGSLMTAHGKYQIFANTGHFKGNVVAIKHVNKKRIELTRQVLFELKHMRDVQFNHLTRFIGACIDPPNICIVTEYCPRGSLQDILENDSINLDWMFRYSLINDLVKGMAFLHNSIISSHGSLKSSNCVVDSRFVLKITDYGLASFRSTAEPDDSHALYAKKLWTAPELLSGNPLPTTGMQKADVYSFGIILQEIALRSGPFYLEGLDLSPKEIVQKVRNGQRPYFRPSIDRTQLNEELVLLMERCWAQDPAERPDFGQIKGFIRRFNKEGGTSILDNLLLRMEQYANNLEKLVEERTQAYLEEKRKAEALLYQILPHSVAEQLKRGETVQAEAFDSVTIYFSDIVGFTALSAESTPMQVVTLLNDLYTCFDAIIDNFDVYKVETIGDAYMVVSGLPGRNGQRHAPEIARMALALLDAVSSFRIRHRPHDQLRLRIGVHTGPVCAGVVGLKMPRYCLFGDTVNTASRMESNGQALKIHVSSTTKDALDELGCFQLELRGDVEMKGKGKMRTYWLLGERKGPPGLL
In short: as §4

[8] = test system: human renal fibroblasts (HRFs); test: cGMP generation in human primary renal fibroblasts; format: cell-based
In short: as §3

[9] = test system: human cardiac fibroblasts (HCFs); test: Live-cell real-time proliferation imaging; format: cell-based; conditions: 10^−6 M, similar to vehicle (Supplemental Table 1)
[10] = 48 and 72 hours (data not shown)
[11] = 24 hours, immunostaining and western blotting
[12] = High = 455 pmol/kg/min IV infusion
[13] = Low = 4.55 pmol/kg/min IV infusion
[14] = Medium = 45.5 pmol/kg/min IV infusion

## NH2 - DLRVDTKSRAAWARLLQEHPNARKYKGANKKGLSKGCFGLKLDRIGSMSGLGC – COOH [C53]
[1]
  TGFβ−1 induced HCFs proliferation by cell counting: suppressed TGFβ−1 induced proliferation
[2]
  HRFs proliferation in the absence of TGFβ−1 stimulation: had no effect on proliferation
[3]; [10]
  Reduction of differentiation of HCFs to myofibroblasts: not sustained
[3]; [11]
  Differentiation of HCFs to myofibroblasts (α-SMA expression): significantly reduced the differentiation
[4]
  TGFβ−1 induced HRFs proliferation by cell counting: suppressed TGFβ−1 induced proliferation
[5]
  Intracellular cGMP in HCFs: increased intracellular cGMP levels
[6]; [12]
  UV (urine flow): 13.5 ± 2.0 µL/min
  UNaV (urinary sodium excretion rate): 1.1±0.3 uEq/min
  GFR (glomerular filtration rate): 1.1 ± 0.2 mL/min
  ΔMAP (change in mean arterial pressure): −3.7±2.6 mmHg
[6]; [13]
  UV (urine flow): 13.3 ± 2.0 µL/min
  UNaV (urinary sodium excretion rate): 0.9±0.2 uEq/min
  GFR (glomerular filtration rate): 1.2 ± 0.1 mL/min
  ΔMAP (change in mean arterial pressure): −0.5±1.0 mmHg
[6]; [14]
  UV (urine flow): 11.3 ± 0.8 µL/min
  UNaV (urinary sodium excretion rate): 1.0±0.1 uEq/min
  GFR (glomerular filtration rate): 1.5 ± 0.1 mL/min
  ΔMAP (change in mean arterial pressure): −1.4±1.1 mmHg
Plasma CNP-like levels
  Plasma CNP-like levels (CLL): increased plasma CLL levels in a dose-dependent manner
Parental HEK293 cells
  cGMP generation in parental HEK293 cells: did not generate cGMP
[7]; [10]
  Reduction of differentiation of HRFs to myofibroblasts: not sustained
[7]; [11]
  Differentiation of HRFs to myofibroblasts (α-SMA expression): significantly reduced the differentiation
Human pGC-B receptor; 10^−8.5 to 10^−6 M, 0.5 mM IBMX, intracellular cGMP ELISA, triplicate
  cGMP generation in HEK293 pGC-B cells compared to vehicle: significant cGMP generation
Human pGC-B receptor; HEK293 pGC-B cells, 10^−10 to 10^−6 M, cGMP ELISA
  pGC-B receptor potency compared to CNP: no difference observed
[8]; 10^−8, 10^−7 and 10^−6 M, 10 min, 0.5 mM IBMX, cGMP ELISA, vs vehicle, dose-dependent
  Intracellular cGMP in HRFs: increased intracellular cGMP levels
[8]; ratio HRFs/HCFs
  cGMP values in HRFs compared to HCFs: 16 fold
[9]
  HCFs proliferation in the absence of TGFβ−1 stimulation: had no effect on proliferation

— publication PMC6557127 (Journal of molecular and cellular cardiology, 2019)
